Source: ChEMBL document CHEMBL4513216, “Probing the Open Global Health Chemical Diversity Library for Multistage-Active Starting Points for Next-Generation Antimalarials” (ACS Infect Dis, 2020)

Assay: Toxicity liver stage against HepG2, at 10uM
Type: cell-based
Parameters: test concentration 10 uM, cell line HepG2-A16-CD81EGFP
Settings: human, HepG2-A16-CD81EGFP cells; read-out: INHIBITION
Procedure, shortened: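 Uninfected HepG2-A16-CD81EGFP cells, 3 × 10^3 per well, 1536-well, plated on prespotted compound at 10 μM final, parasite-free screening media added to match infected plates; puromycin 10 μM positive, DMSO 0.5% negative; run in parallel with 48 h PbLuc assay at 37 °C, 5% CO2; viability by CellTiter-Glo luminescence, normalized to controls.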

Compound	cytotoxicity at 10 µM [%]
COC(=O)COn1c(SC(C)C)nc2ccccc2c1=O	-6.17
COc1ccc(NC(=O)C2OC(c3cccs3)=NN2C(C)=O)cc1 (stereo unspecified)	-1.6
CC(C)(Oc1ccc(C(N)=O)cc1)C(=O)N(CCC#N)CC1CCCO1 (stereo unspecified)	5.55
COc1ccccc1CN1CC(O)CN(S(=O)(=O)C(C)C)CC1=O (stereo unspecified)	-12.4
CCOC(=O)N1CC(=O)N(CCc2ccccc2)CC(O)C1 (stereo unspecified)	-4.73
CC(C)CNC(=O)Cc1cnc(-n2cccc2)s1	-3.66
COc1cn(CC(=O)N2CCN(c3ccc(Cl)cc3)CC2)c(C)cc1=O	1.82
CCN(CC)C(=O)CSc1nc2c(cnn2CCO)c(=O)[nH]1	1.29
O=S(=O)(NCC(O)c1ccoc1)c1ccc(Br)s1 (stereo unspecified)	5.76
CN(C)CCNC(=O)c1noc2c1CN(C(=O)N(C)C)CC2	10.6
CS(=O)(=O)N1CCC2(CCCN(c3ncc(F)cn3)C2)C1 (stereo unspecified)	5.19
c1cnc(OCc2nnc3n2CCN(Cc2ccco2)C3)nc1	-2.12
c1cc(-c2nnn3c2COC(CNCC2CCOCC2)C3)ccn1 (stereo unspecified)	-23.8
CS(=O)(=O)N1C[C@@H]2COC[C@@H](CC(=O)N3CCCCO3)[C@@H]2C1	10.6
COc1ccc(NC(=O)CCSc2ccc3nncn3n2)c(OC)c1	-15.3
CC(C)NC(=O)N1CCC2(CC(C(=O)NCc3cccnc3)=NO2)C1 (stereo unspecified)	-0.8
CN(C)CCn1nc(C2CCN(Cc3ccccc3)C2)c2cccnc21 (stereo unspecified)	-7.47
Cn1ccc(C(=O)N2CCC(Cc3ccc4ncccc4c3)CC2)n1	13.7
COCCNc1ccc(CC2CCCN(c3ncccn3)C2)nn1 (stereo unspecified)	3.81
Cc1cc(N(C)C)cc(C2CCN(S(=O)(=O)c3cccnc3)C2)n1 (stereo unspecified)	4.26
Cc1c(CN2C[C@@H](O)[C@H](Oc3cccc(F)c3)C2)cnn1C	-8.21

Compound	cytotoxicity at 10 µM [%]
Cc1nn(C)cc1S(=O)(=O)NC1(CN2CCOCC2)CCCCC1	-8.27
Cc1ccc2c(c1)C(=O)NCC1(CCN(C(=O)c3ccccn3)CC1)O2	-25
Cc1ccccc1-c1cncc(C2CCN(Cc3cnn(C)c3)CC2)n1	-30.6
Cc1cc(C)n(Cc2ccc(C(=O)N3CCOCC3(C)C)cc2)n1	-9.23
CC(=O)NC1CCN(C(=O)Nc2cccc(C(F)(F)F)c2)CC1	-6.74
O=C(OCCF)c1cccc(C(=O)N2CCCC2)n1	0.684
Cc1ccc(-c2noc(Cn3nc(C(N)=O)ccc3=O)n2)cc1	-1.6
COC1CCN(CCNC(=O)NC(C)c2cccc(Cl)c2)CC1 (stereo unspecified)	-2.46
CCN(CC)C(=O)CCCNC(=O)c1csc(NC2CC2)n1	8.67
CCc1nc(C(=O)N(C)CC(=O)N(C)C)nn1-c1ccccc1Cl	-23.5
COc1cccc(S(=O)(=O)CCN2CCN(CC(F)F)CC2)c1	-3.96
COc1ccccc1C(=O)NS(=O)(=O)c1cncc(Br)c1	-6.05
CC(C)NC(=O)Nc1ccc(CS(C)(=O)=O)cc1	1.69
CCCc1noc(CCC(=O)N2CCCCC2Cn2cc(C)cn2)n1 (stereo unspecified)	-0.232
COc1ccc(CNC(=O)NCc2ccc(C(N)=O)cc2)cn1	-2.94
Cc1ncc(CN(C)C(=O)Nc2cccc(C(=O)N3CCOCC3)c2)s1	11.6
Cc1nn(C)c(C)c1OCC(=O)N1CCCCC1	2.23
CCC(CC)(CC)NC(=O)Nc1nnc(-c2ccccn2)s1	-2.27
NC(=O)Cn1ccc(NC(=O)C2(c3cccc(F)c3)CCC2)n1	-5.75
NC(=O)c1ccc(OCC(=O)N2CCCC2c2ccc[nH]2)cc1 (stereo unspecified)	-5.82
Cc1cc(Br)c(O)c(C(=O)N2CCC(CN3CCCCCC3)CC2)c1	8.29

Compound	cytotoxicity at 10 µM [%]
CC(C)c1noc(CS(=O)(=O)CC(=O)NCc2cccs2)n1	2.71
CC(Sc1nnc(C2CC2)n1CC(N)=O)c1ccc(F)c(Cl)c1 (stereo unspecified)	4.26
CC(=O)NCC(=O)N1CCN(CC2CC2)c2ncccc2C1	0.359
Cc1cnc(C)c(N2CCCC(C/C=C/c3ccccc3)(C(=O)O)C2)n1 (stereo unspecified)	9.42
O=C(CCC1CCCN(S(=O)(=O)C2CC2)C1)Nc1ccc(Cl)cc1 (stereo unspecified)	3.69
Cc1nc(CN(C)C(=O)Nc2cccc(C)c2C)no1	-0.739
COc1cc(C)cc(C(C(=O)O)N(C)CCN2CCCC2)c1OC (stereo unspecified)	0.712
CN(C)CCN(C)C1CCCN(C(=O)c2ccc(Cn3ccnc3)o2)C1 (stereo unspecified)	6.69
O=C(COc1ccccc1O)N1CCOC(C(F)(F)F)C1 (stereo unspecified)	-2.3
CCN(C)S(=O)(=O)NCC1CCN(Cc2ccccc2F)C1 (stereo unspecified)	-2.48
c1cc2c(cc1OC[C@@H]1CCCN3CCCC[C@H]13)OCCO2	-2.48
Cn1c(C2CCCN2C(=O)c2cn(CCN)nn2)nc2ccccc21 (stereo unspecified)	3.76
CCn1c(C2CCN(Cc3cc(C)n(NC(C)=O)c3C)CC2)n[nH]c1=O	4.74
CCCc1nnc(C(=O)N(C)Cc2cnc3ccccn23)o1	-3.41
CC(=O)Nc1ccc(Oc2cccc(CN3CCCC3)c2)cc1	-14
Cc1nc(O)cc(C2CCCN(C(=O)CN(C)c3ccccc3)C2)n1 (stereo unspecified)	12.8
Cc1ccccc1C1CCN(CCn2cc(-c3nccn3C)nn2)C1 (stereo unspecified)	4.96
CCS(=O)(=O)c1ncc(CN(C)Cc2ccccc2OC)n1CCOC	-2.23
CCN(Cc1cnn(C)c1)C(=O)c1ccc(C)c(N2CCNC2=O)c1	-7.08
COc1ccc(OC2CCN(C(=O)CCc3nc(Cl)n[nH]3)CC2)cc1	4.47
Cc1nn(C)cc1C(=O)N1CCCC(c2nccn2Cc2cscn2)C1 (stereo unspecified)	-4.32

Compound	cytotoxicity at 10 µM [%]
Cc1ccnc(NC(=O)C(C)Cn2cncn2)c1 (stereo unspecified)	0.298
C[C@@H]1CN(C(=O)CCN2CCCC2)CC[C@@]1(O)C1CCC1	-7.97
CC(Nc1cccc(CN2CCOC2=O)c1)C(=O)Nc1cccc(F)c1 (stereo unspecified)	-9.16
Cc1ccc(CC(=O)N2CCN(CC(O)C(C)(C)C)CC2)cn1 (stereo unspecified)	-4.51
Cc1noc(C)c1CC(=O)N1CCN(Cc2cscn2)CC1	-8.72
CCC1CN(C(=O)Nc2cnc3c(cnn3C(C)C)c2)CCO1 (stereo unspecified)	-9.46
CC(NC(=O)Cc1cccs1)c1nnc2n1CCCCC2 (stereo unspecified)	-15.5
CC(C)c1ncc2c(n1)CN(Cc1nc(-c3ccoc3)no1)CC2	-3
Cc1nc(NC2CCCCC2)cc(C2CCCNC2)n1 (stereo unspecified)	-30.3
CCc1nc2ccccc2c(=O)n1CC1(O)CCNCC1	-15.3
Cc1ccc(C(=O)N2CCC3(CC2)CCN(CCN(C)C)C3=O)cn1	5.36
CN(Cc1cccnc1)Cc1cn2c(n1)CN(C1CCOC1)CC2 (stereo unspecified)	6.2
CC(C)c1cc(C(=O)N2CCOC3(CCNCC3)C2)no1	3.65
CC(C)c1cc(C(=O)N2CCc3nc(C4CCCN4)ncc3C2)cs1 (stereo unspecified)	-16.5
c1cnn(Cc2nnc3n2CCCN(CC2CCOCC2)C3)c1	2.6
O=C1COC2(CCN(C(=O)c3ccco3)CC2)CN1Cc1ccccn1	6.45
Cc1ccccc1CN1C[C@H]2CC[C@@H](C1)N(CC1CCC1)C2=O	4.86
CCOc1ccc(C(=O)N2C[C@@H]3CC[C@H]2CN(C)C3)cc1OCC	-15.7
